Beta apoptosis: inhibitors of cytokine-induced beta cell apoptosis, primary screen, luminescence. AID 435005, 2010. INS-1E cytokine-induced death, ATP luminescence, 48 h; percent of positive-control rescue, neutral wells zero. 0.8% of 300,000 active. protection from apoptosis, % (test concentration not listed);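 active = Every replicate reaches about 75%, or at least half do and their mean reaches it too, limit read from the data; inconclusive = At least half of replicates reach the limit but their mean does not; inactive = Under half of replicates reach the limit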;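 note: 0% = cytokine-treated negative control wells and 100% = positive control rescue; higher means more ATP so stronger rescue from cytokine killing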
Mdm2 MdmX PPI: inhibitors of human Mdm2-MdmX association, primary screen, cell-based, luminescence, split luciferase, SaOS-2, uHTS; Protein Mdm4 (Homo sapiens) + E3 ubiquitin-protein ligase Mdm2 (Homo sapiens), …; SaOS-2 split-luciferase Mdm2/MdmX complementation; inhibition, % at 8 µM; 3% of 330,000 active;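 active = inhibition of at least 50% at 8 µM in the primary screen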
Target sequence (O15151 whole entry, looked up): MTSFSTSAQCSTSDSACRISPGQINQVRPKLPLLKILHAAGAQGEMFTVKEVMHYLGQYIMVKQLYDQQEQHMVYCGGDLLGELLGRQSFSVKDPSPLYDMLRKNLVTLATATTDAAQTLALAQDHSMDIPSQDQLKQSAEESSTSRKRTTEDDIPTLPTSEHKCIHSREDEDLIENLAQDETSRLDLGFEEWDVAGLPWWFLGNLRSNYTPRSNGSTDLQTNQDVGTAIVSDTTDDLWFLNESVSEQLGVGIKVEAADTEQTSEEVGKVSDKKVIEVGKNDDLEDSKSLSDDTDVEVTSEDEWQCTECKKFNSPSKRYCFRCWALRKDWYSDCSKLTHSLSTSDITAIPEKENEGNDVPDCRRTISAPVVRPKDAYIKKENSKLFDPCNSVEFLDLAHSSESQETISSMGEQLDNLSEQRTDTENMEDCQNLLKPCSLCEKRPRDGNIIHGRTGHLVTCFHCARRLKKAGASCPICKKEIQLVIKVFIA
Target sequence (Q00987 whole entry, looked up): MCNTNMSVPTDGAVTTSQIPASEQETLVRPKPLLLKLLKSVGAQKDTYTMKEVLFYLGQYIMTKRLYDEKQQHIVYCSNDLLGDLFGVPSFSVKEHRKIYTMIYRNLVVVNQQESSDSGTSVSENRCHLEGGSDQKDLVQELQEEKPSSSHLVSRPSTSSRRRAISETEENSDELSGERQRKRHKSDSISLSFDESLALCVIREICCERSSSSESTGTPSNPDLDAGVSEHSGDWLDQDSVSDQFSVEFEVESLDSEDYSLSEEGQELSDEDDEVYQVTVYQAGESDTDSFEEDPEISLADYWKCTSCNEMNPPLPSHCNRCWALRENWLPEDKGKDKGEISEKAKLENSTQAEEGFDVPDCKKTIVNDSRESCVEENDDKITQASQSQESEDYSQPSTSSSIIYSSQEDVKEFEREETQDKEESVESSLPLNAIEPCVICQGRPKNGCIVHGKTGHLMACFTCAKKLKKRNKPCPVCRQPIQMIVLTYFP
T cruzi repl: inhibitors of intracellular T. cruzi growth, primary screen, luminescence, NIH3T3 host cells; T. cruzi beta-gal in NIH3T3, 90 h; inhibition, % (concentration not given with the values); 1.4% of 300,000 active;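 active = mean inhibition across valid replicates above about 55%, limit read from the data; inconclusive = mean below that limit but half or more replicates reach it; inactive = mean below it, under half of replicates reach it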;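 note: signal also drops with host cell toxicity which is not excluded here; 0% = plate median of DMSO wells and 100% = zero luminescence signal; higher percent means less beta-gal luminescence so fewer parasites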
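System: NIH/3T3 fibroblasts plus reporter T. cruzi. Medium: DMEM plus 2% FBS. Probe or stimulus: 5000 reporter trypomastigotes per well. Compound: single 50 nL compound addition per well in DMSO. Incubation: co-culture of at least 90 h after 3 h attachment. Detection: GalScreen β-gal luminescence, detergent lysis, 60 min. Evaluation: parasite load inhibition, %.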
Calb FLC: C. albicans growth inhibition with fluconazole, primary screen, CaCi-2 strain, Alamar Blue fluorescence; C. albicans CaCi-2 (fluconazole-resistant clinical isolate) + fluconazole, 48 h; growth inhibition, % (test concentration not listed); 0.57% of 300,000 active;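 active = growth inhibition above about 58% in most replicates, limit read from the data, passing the limit was not always enough; inconclusive = exactly half the replicates above a set limit; inactive = most replicates below a set limit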;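 note: all wells also contain fluconazole at 8 µg/ml as a sub-toxic cotreatment; 0% = median of DMSO wells and 100% = median of geldanamycin control wells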
CSC inhib: cancer stem cell viability inhibitors, primary screen, luminescence; 1.1% of 300,000 active; inhibition, % at 7.5 µM; cancer stem cell-like cells viability; in the data active = inhibition above about 75%; inconclusive = no clear call, values can overlap the other calls; tested in HMLE shEcad cells
NALP3 yeast inh: NALP3 inflammasome inhibitors in reconstituted yeast, primary screen, luminescence, uHTS. Yeast reconstituted NLRP3/ASC/caspase-1, beta-gal luminescence, 24 h. inhibition, % at 10 µM. 0.39% of 330,000 active;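 active = inhibition of 50% or more; inactive = inhibition below 50%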;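 note: plate controls were induced DMSO wells for no effect and uninduced yeast grown without galactose for full effect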
* hit, by the source's call; u = inconclusive; x = not tested or not shown. Sampled rows, rich in hits. Any-hit rate of the full collection: about 5.3%.

SMILES	Beta apoptosis	Mdm2 MdmX PPI	T cruzi repl	Calb FLC	CSC inhib	NALP3 yeast inh
CC1=NN(c2ccccc2)C(=O)/C1=C/c1ccc(Cl)cc1	-9	8	6	-2	-1	12
COc1cccc2c(N/N=C/c3ccccc3)cc(C)nc12	x	17	1	1	-11	12
O=C(CN1C(=O)c2ccccc2C1=O)OCC(=O)N1CCN(c2ccccc2)CC1	-5	-2	-16	-2	-1	7
FC(F)(F)c1ccc(C2[C@H]3CN(Cc4cccnc4)[C@H](c4ccccc4)C34CC2(c2cccnc2)C4)cc1 (some centres not stated)	15	45	48	13	102*	5
O=C1C(C2=NC(c3ccccn3)C3C(=O)N(c4ccc(OC(F)(F)F)cc4)C(=O)C23)=C(O)c2ccccc21 (configuration not stated)	81*	14	-4	-1	30	7
O=C(NC(=S)NCCc1ccccc1)C1CCCCC1	3	8	13	-22	102*	11
Cc1cc(Cl)c(OCCOCCN2CCCC(C)C2)c(Br)c1 (configuration not stated)	x	12	73*	3	x	25
O=C(Nc1cc(Cl)ccc1Cl)c1ccc(-c2ccccc2)cc1	1	2	18	-6	7	15
CN(C)c1ccc(-c2nnc(-c3cccs3)o2)cc1	-3	-50	28	-13	x	35
CCCCCCCCCCS(=O)(=O)N/N=C/c1ccc([N+](=O)[O-])cc1	5	3	-2	-6	86*	12
CCn1c(CC(=O)Nc2ccccc2)n[nH]c1=S	1	5	0	6	5	-6
CCOc1c(Br)cc(CNc2ccc(N3CCOCC3)cc2)cc1OC	-1	23	0	-3	-5	18
O=C(NNc1ccc(-c2csnn2)cc1)c1cc(Cl)cc(Cl)c1	1	15	28	-25	87*	33
N#C/C(=C\c1cccc([N+](=O)[O-])c1)c1nnc2n1CCCCC2	7	23	0	5	-2	4
CC1=NN(c2nc(-c3ccc(Cl)cc3)cs2)C(=O)C1	-5	1	-11	1	123*	10
COc1ccc(C(CCNCc2ccc(OC)c(OC)c2)c2ccc(F)cc2)cc1 (configuration not stated)	-11	43	18	-1	-10	34
Cc1cc(-c2csc3nc[nH]c(=S)c23)cc(C)c1C	22	40	1	49	104*	16
CC(C)(C)c1ccc(C(=O)NCC2CCCN2S(=O)(=O)c2ccccc2)cc1 (configuration not stated)	17	7	34	-5	31	4
C/C(=N/NC(=O)c1ccc(C)s1)c1cccc(NC(=O)COc2ccc(Cl)cc2Cl)c1	7	48	0	-26	9	6
Oc1ccc(/C=N/Nc2cc(N3CCOCC3)nc(N3CCOCC3)n2)cc1O	6	-26	6	-3	29	14
Cc1cc(NC(=O)c2cccs2)n(-c2nc3ccccc3[nH]2)n1	50	40	58*	4	54	27
COc1cc(/C=C2/C(=O)NN(c3cccc(Cl)c3)C2=O)cc(OC)c1O	x	23	0	-1	-3	0
O=C(OCc1nnc(-c2ccccc2)o1)C1CC(=O)N(c2ccccc2)C1 (configuration not stated)	-3	6	-5	3	-6	9
Cc1cc(C(=O)NCc2ccco2)on1	-1	-5	-1	-11	-2	-8
Cc1ccccc1NC(=S)NCC1CCN(C(C)c2ccccc2)C1 (configuration not stated)	0	-12	58*	-17	-1	7
COc1cccc(C2=CC(=O)CC(C)(C)C2)c1OC	-3	0	x	x	-7	21
COc1cccc2c(SCC(=O)N/N=C/c3ccc(O)c(O)c3)cc(C)nc12	4	x	-29	92*	22	x
